Assay results from ChEMBL document CHEMBL1149468, “Pyridobenzodiazepines: a novel class of orally active, vasopressin V2 receptor selective agonists” (Bioorg Med Chem Lett, 2006).
Activity calls are given as the source filed them. No cut-off for these calls is given here. Bridge positions count the residues as written; N and C are the ends. Square brackets hold non-standard residues; d marks the D form. Peptide text beside a SMILES is read from it. Orn = NCCC[C@H](N)C(=O)O; Mpa = O=C(O)CCS

How the values were obtained:
[1] = target: Vasopressin V1a receptor (Rattus norvegicus) (UniProt P30560); assay: Agonist activity at V1a receptor indicated by production of contractions in rat tail arteries; type: functional, tissue-based
Chain of Vasopressin V1a receptor (Rattus norvegicus) (P30560 whole entry, looked up): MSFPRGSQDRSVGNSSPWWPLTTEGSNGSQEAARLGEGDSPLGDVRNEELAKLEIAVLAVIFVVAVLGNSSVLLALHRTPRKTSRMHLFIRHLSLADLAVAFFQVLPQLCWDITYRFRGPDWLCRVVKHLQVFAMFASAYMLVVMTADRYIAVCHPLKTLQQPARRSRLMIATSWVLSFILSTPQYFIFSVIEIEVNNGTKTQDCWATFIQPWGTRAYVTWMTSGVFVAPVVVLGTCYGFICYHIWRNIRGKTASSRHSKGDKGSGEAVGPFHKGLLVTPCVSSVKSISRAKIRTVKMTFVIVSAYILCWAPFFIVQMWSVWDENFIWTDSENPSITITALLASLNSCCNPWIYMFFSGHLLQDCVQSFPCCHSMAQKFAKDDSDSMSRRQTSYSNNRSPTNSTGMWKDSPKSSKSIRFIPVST

[2] = target: T1, Oxytocin receptor (Rattus norvegicus) (UniProt P70536); assay: Agonist activity at OT receptor indicated by production of contractions in rat uterine strips; type: functional
T1 sequence (whole entry): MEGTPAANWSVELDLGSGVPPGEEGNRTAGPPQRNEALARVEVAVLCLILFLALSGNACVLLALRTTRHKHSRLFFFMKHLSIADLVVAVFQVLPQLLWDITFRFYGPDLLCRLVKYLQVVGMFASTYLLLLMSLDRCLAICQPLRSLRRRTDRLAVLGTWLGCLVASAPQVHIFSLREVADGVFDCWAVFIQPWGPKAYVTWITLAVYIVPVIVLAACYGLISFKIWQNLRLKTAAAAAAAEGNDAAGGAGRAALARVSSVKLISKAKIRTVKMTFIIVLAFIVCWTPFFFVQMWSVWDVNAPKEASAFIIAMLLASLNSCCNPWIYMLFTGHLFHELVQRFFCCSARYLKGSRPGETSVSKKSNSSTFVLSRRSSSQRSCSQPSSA

Vasopressin V1a receptor [3] = target: Vasopressin V1a receptor (Rattus norvegicus, UniProt P30560); assay: Antagonism of AVP-induced response at V1a receptor in isolated rat tail arteries; type: functional, tissue-based
Chain of Vasopressin V1a receptor (Rattus norvegicus, UniProt P30560) (P30560 whole entry): as the sequence (P30560 whole entry, looked up) above

Oxytocin receptor = target: T2, Oxytocin receptor (Rattus norvegicus, UniProt P70536); assay: Antagonism of OT-induced response at OT receptor in rat uterine strips; type: functional
T2 sequence (P70536 whole entry): T1 sequence (whole entry)

Rattus norvegicus [4] = assay: Antidiuretic effect measured as increase in osmolality over control in water-loaded Sprague-Dawley rat at 10 mg/kg, po; type: functional, Urine
Summary of the method: (§1)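 Conscious water-loaded rats dosed orally; 30 min later stomachs gavaged with deionized water, 30 mL/kg. Urine collected over 4 h for volume; osmolality by cryoscopic osmometer; Na+, K+, Cl- by ion-selective electrodes. Expressed as percent change versus control at the stated dose (screening dose 10 mg/kg po).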

Vasopressin V2 receptor [5] = target: T3, Vasopressin V2 receptor (Homo sapiens, UniProt P30518); assay: Binding to human V2 receptor expressed in LV2 cells by cAMP production; type: functional, cell-based
T3 sequence (P30518 whole entry): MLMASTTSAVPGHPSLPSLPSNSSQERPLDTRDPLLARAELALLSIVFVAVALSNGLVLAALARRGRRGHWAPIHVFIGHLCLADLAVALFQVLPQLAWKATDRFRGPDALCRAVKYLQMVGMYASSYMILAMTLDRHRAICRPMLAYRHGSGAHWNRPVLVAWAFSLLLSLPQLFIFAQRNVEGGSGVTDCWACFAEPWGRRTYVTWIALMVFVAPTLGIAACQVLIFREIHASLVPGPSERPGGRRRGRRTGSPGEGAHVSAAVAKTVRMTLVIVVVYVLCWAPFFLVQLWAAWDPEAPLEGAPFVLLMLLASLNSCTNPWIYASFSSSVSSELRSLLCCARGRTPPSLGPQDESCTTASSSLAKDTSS

Vasopressin V1a receptor [6] = target: T4, Vasopressin V1a receptor (Homo sapiens, UniProt P37288); assay: Displacement of [3H]AVP from human V1a receptor expressed in CHO cells; type: cell-based
Summary of the method: (§2)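 Inhibition of [3H]AVP binding to membranes from CHO cells expressing human V1a receptors or from LV2 cells transfected with human V2 receptors; IC50 values are means of two to five (or three) experiments.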
Target sequence in this assay (P37288 whole entry): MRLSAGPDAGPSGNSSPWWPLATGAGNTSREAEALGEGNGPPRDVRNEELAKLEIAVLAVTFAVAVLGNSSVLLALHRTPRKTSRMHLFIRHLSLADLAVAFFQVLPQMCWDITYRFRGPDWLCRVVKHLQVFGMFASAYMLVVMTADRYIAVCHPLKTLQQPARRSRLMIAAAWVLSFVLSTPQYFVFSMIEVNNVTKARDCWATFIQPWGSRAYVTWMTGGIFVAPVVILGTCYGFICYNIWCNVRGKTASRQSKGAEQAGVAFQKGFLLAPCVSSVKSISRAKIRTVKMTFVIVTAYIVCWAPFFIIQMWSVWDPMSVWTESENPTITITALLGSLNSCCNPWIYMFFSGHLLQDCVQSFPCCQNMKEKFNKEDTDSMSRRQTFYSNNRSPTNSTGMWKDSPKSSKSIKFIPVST

Vasopressin V2 receptor [7] = target: T3, Vasopressin V2 receptor; assay: Displacement of [3H]AVP from human V2 receptor transfected in LV2 cells; type: cell-based; summary of the method: as §2
Rattus norvegicus [8] = assay: Antidiuretic effect measured as decrease in urine volume over control in water-loaded Sprague-Dawley rat at 10 mg/kg, po; type: functional; design: Activity: scale not given: the % may be the effect or the level left; conditions: for ED50: Rattus norvegicus, Sprague-Dawley, Urine; for Activity: dose 10 mg/kg; summary of the method: as §1
Vasopressin V2 receptor [9] = target: T3, Vasopressin V2 receptor; assay: Displacement of [3H]AVP from human V2 receptor transfected in LV2 cells at 300 nM; type: cell-based
Summary of the method: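 Inhibition of [3H]AVP binding to membranes of LV2 cells transfected with human V2 receptors, reported as percent inhibition at 300 nM.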

Vasopressin V1a receptor [10] = target: T4, Vasopressin V1a receptor; assay: Displacement of [3H]AVP from human V1a receptor expressed in CHO cells at 0.1 uM; type: cell-based
Target sequence in this assay (P37288 whole entry, looked up): as the sequence (P37288 whole entry) above

Vasopressin V1a receptor [11] = target: T4, Vasopressin V1a receptor; assay: Displacement of [3H]AVP from human V1a receptor expressed in CHO cells at 1 uM; type: cell-based
Target sequence in this assay (P37288 whole entry, looked up): as the sequence (P37288 whole entry) above

Vasopressin V1a receptor [12] = target: T4, Vasopressin V1a receptor; assay: Displacement of [3H]AVP from human V1a receptor expressed in CHO cell membrane at 10 uM; type: cell membranes
Target sequence in this assay (P37288 whole entry, looked up): as the sequence (P37288 whole entry) above

IC50 (Vasopressin V2 receptor [7])	inhibition (Vasopressin V2 receptor [9])	SMILES	Activity (Rattus norvegicus [4])	Activity (Rattus norvegicus [8])	further results
0.493 µM		Cc1ccn(-c2ccc(C(=O)N3Cc4cccnc4Nc4ccccc43)c(C(F)(F)F)c2)n1	239%	87%	Activity [1]: inactive; Activity [2]: inactive; IC50 (Vasopressin V1a receptor [3]): > 30 µM; IC50 (Oxytocin receptor): 1.26 µM; EC50 (Vasopressin V2 receptor [5]): 0.00167 µM; IC50 (Vasopressin V1a receptor [6]): 5.95 µM; ED50 (Rattus norvegicus [8]): 0.1 mg/kg
	-7%	O=C(c1ccc(-n2ccc(C(F)(F)F)n2)cc1C(F)(F)F)N1Cc2cccnc2Nc2ccccc21	183%	69%	
0.183 µM		Cn1ccc(-c2ccc(C(=O)N3Cc4cccnc4Nc4ccccc43)c(Cl)c2)n1	134%	76%	IC50 (Vasopressin V1a receptor [6]): 1.78 µM
0.39 µM		Cc1ccnn1-c1ccc(C(=O)N2Cc3cccnc3Nc3ccccc32)c(Cl)c1	189%	61%	
	26%	CC(C)(C)c1ccn(-c2ccc(C(=O)N3Cc4cccnc4Nc4ccccc43)c(C(F)(F)F)c2)n1	-7%	6%	
	5%	Cc1ccn(-c2cc(F)ccc2C(=O)N2Cc3cccnc3Nc3ccccc32)n1	177%	63%	
0.933 µM		Cc1ccn(-c2ccc(C(=O)N3Cc4cccnc4Nc4ccccc43)c(F)c2)n1	272%	59%	
0.0915 µM		Cc1ccn(-c2ccc(C(=O)N3Cc4cccnc4Nc4ccccc43)c(Cl)c2)n1	172%	80%	inhibition (Vasopressin V1a receptor [11]): 38%
	13%	O=C(c1ccc(-n2ccc(C(F)(F)F)n2)cc1Cl)N1Cc2cccnc2Nc2ccccc21	162%	72%	
	26%	O=C(c1ccc(-n2ccc(-c3ccncc3)n2)cc1Br)N1Cc2cccnc2Nc2ccccc21	11%	24%	
0.296 µM		Cc1ccn(-c2ccc(C(=O)N3Cc4cccnc4Nc4ccccc43)c(Br)c2)n1	247%	85%	inhibition (Vasopressin V1a receptor [11]): 30%

More lines, now with the values behind:

SMILES	IC50 (Vasopressin V2 receptor [7])	inhibition (Vasopressin V2 receptor [9])	Activity (Rattus norvegicus [4])	Activity (Rattus norvegicus [8])	further results
Cc1ccnn1-c1ccc(C(=O)N2Cc3cccnc3Nc3ccccc32)c(C(F)(F)F)c1	0.413 µM		4%	25%	inhibition (Vasopressin V1a receptor [10]): 11%
Cc1ccn(-c2ccc(C(=O)N3Cc4cccn4Cc4ccccc43)c(Cl)c2)n1	0.08 µM		286%	74%	EC50 (Vasopressin V2 receptor [5]): 0.00074 µM; IC50 (Vasopressin V1a receptor [6]): 0.778 µM; ED50 (Rattus norvegicus [8]): 0.14 mg/kg
Cc1ccn(-c2ccc(C(=O)N3Cc4cccnc4N(C)c4ccccc43)c(Cl)c2)n1	0.475 µM		275%	71%	inhibition (Vasopressin V1a receptor [11]): 20%
CN1c2ccccc2N(C(=O)c2ccc(-c3ccn(C)n3)cc2Cl)Cc2cccnc21			-11%	10%	
Cc1ccn(-c2ccc(C(=O)N3Cc4cccnc4N(C)c4ccccc43)c(C(F)(F)F)c2)n1		10%	198%	72%	inhibition (Vasopressin V1a receptor [12]): 32%
CCOc1ccc(C[C@H]2NC(=O)CCSSC[C@@H](C(=O)N3CCC[C@H]3C(=O)N[C@@H](CCCN)C(=O)NCC(N)=O)NC(=O)[C@H](CC(N)=O)NC(=O)[C@H]([C@@H](C)O)NC(=O)[C@H]([C@@H](C)CC)NC2=O)cc1 [ATOSIBAN] ([Mpa][dY](Et)ITNCP[Orn]G-NH2; disulfide 1-6)					IC50 (Oxytocin receptor): 0.012 µM
Cc1n[nH]c(-c2ccc(C(=O)N3Cc4cccnc4Nc4ccccc43)c(Cl)c2)n1			516%	86%	
